# MrgX1 agonist: human MrgX1 receptor agonism, primary screen. Q96LB2. MrgX1-HEK293 cells, Fluo-4 calcium fluorescence, agonist mode; stronger effect = higher value. B-score at 10 µM. 0.44% of 310,000 active. AID 588627;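 active = calcium response B-score plate-corrected fluorescence ratio at least 3 library SD, with starting fluorescence B-score inside 5 SD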
# Target sequence (Q96LB2 whole entry, looked up): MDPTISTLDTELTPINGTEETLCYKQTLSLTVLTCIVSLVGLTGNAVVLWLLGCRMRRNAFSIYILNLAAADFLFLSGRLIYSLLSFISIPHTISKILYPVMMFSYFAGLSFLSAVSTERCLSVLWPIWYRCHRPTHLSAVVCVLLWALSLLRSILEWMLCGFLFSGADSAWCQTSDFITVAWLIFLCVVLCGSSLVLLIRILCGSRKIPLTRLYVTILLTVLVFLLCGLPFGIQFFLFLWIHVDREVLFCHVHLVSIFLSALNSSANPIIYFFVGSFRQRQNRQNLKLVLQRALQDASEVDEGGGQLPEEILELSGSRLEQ
#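 times = overnight plating, then 30 min 37 °C plus 30 min room-temperature dye loading | assay system = stable human MrgX1 HEK293 cell line | input = fifteen thousand cells per well | signal = kinetic calcium dye fluorescence, Fluo-4 NW | dosing = compound delivered in addition one of three | read-out = B-scored fluorescence response ratio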
# RGS4 act: RGS4 potentiation or activation; HEK293 M3R/inducible RGS4, carbachol calcium flux Fluo4; stronger effect = lower value; B-score at 10 µM; 0.92% of 310,000 active;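 active = B-score of the integrated calcium signal more than 4 SD below the library mean, with starting fluorescence not abnormally high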;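 also: negative B-score means reduced calcium response which marks RGS4 activation or potentiation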
#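 Assay system: HEK293 FlpIn-TREx cells, stable M3R, doxycycline-inducible RGS4 / Probe or stimulus: carbachol, ECmax concentration / Times: overnight RGS4 induction, 30 min dye load 37 °C, 20 min compound RT / Signal: kinetic calcium fluorescence imaging with Fluo4-AM dye, 2 µM / Measure: Agonist-evoked peak-minus-minimum fluorescence over baseline, integrated ratio, B score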
# MrgX1 allo act: human MrgX1 positive allosteric modulation, primary screen. Q96LB2. MrgX1-HEK293, Fluo-4 calcium flux, FDSS; stronger effect = higher value. B-score at 10 µM. 0.63% of 310,000 active;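 active = plate-corrected calcium response at least 3 library SD above typical, normal starting fluorescence, not activating the receptor alone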;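 also: compound read alongside a low EC10 to EC30 dose of BAM8-22 agonist; peak minus trough fluorescence over baseline measured at the second addition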
# RGS4 block: human RGS4 inhibition; P49798; HEK293 M3R/RGS4 inducible, Fluo-4 calcium flux; stronger effect = higher value; triggered by carbachol at its EC20; B-score at 10 µM; 0.45% of 310,000 active; AID 463165;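 active = B-score, a plate-corrected calcium signal, over three deviations above library mean, with baseline fluorescence within five deviations of library mean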;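 also: RGS4 expression induced by doxycycline in cells with stable M3 receptor; B-score is computed from the integrated fluorescence ratio over baseline after carbachol; higher B-score means a larger calcium signal and so more RGS4 inhibition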
# Target sequence (P49798 whole entry, looked up): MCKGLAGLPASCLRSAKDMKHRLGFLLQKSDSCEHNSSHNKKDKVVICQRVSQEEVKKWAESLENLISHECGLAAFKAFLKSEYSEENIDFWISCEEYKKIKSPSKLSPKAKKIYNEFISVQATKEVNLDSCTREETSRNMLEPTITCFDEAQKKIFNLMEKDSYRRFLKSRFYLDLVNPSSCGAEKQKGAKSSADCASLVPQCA
# MrgX1 antagonist: blocks BAM8-22 activation of human MrgX1 receptor; AID 588676; Q96LB2; MRGX1-HEK293 calcium flux, Fluo-4, BAM8-22 antagonism; stronger effect = lower value; B-score at 10 µM; 1.3% of 310,000 active;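 active = calcium-response B-score plate-corrected more than 3 library SD below zero, starting fluorescence within 5 deviations, no agonist response on first addition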;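 also: peak minus trough fluorescence over baseline after final BAM8-22 challenge near maximal dose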
# RGS4 act valid: RGS4 activation, validation assay | HEK293 M3R/RGS4 inducible, carbachol calcium flux Fluo4 | AID 602282 | shares compounds with RGS4 act | inhibition, % at 10 µM | 89% of 1,100 active;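 active = inhibition above 3 SD of the buffer control wells, cut at about 41% in these data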;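 also: signal is the integrated peak-minus-minimum Fluo4 fluorescence over baseline ratio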
# M3R Ca counter: RGS4 activator counter-screen hit in non-induced cells; 82% of 1,100 active; shares compounds with RGS4 act; HEK293 M3R non-induced RGS4, Fluo4 calcium flux; after carbachol challenge at its EC90; inhibition, % at 10 µM;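 active = inhibition exceeding 3 SD of buffer-only control wells, cut at about 26% in these data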;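 also: percent drop in integrated peak-minus-baseline over baseline Fluo4 ratio after carbachol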
# Starred values were filed as active, the others as inactive; i = inactive; · = not tested or not shown. In the library only some 3.5% were active in any assay of this set; here they are far more common.
SMILES,MrgX1 agonist,RGS4 act,MrgX1 allo act,RGS4 block,MrgX1 antagonist,RGS4 act valid,M3R Ca counter
O=C(Nc1ccc2c(c1)CCCN2C(=O)c1ccccc1)c1ccccc1,i,-9.03*,i,i,i,62.0*,0.0
CC[N+](C)(C)CC/C=C1/c2ccccc2Sc2ccc(Cl)cc21,i,-12*,i,i,i,93.5*,93.3*
N#CC(C#N)=c1ccc2c(c1)N1C3=C(CCCC3)CC3CCCCC31N=2 (configuration not stated),i,-8.24*,i,i,i,84.0*,83.8*
CCCCn1c(N)c(N(CCOC)C(=O)COC(=O)COc2c(C)cccc2C)c(=O)[nH]c1=O,i,i,i,i,i,·,·
CCOc1cc(NC(=S)NCc2ccco2)c(OCC)cc1NC(=O)C1CC1,i,i,i,i,i,·,·
CC(C)(O)C#Cc1ccc(CN2CCCC(CO)(Cc3cccc(Cl)c3)C2)cc1 (configuration not stated),i,-8.98*,i,i,i,76.0*,31.3*
Cc1ccc(C)c(NC(=O)C(NCC(C)(C)N2CCOCC2)c2ccccc2)c1 (configuration not stated),i,-10.3*,i,i,i,92.0*,94.8*
COc1ccccc1NC(=S)NC(=O)C(C)(C)C,i,i,i,i,i,·,·
CN(C)CCOC(=O)C1(c2ccccc2)CCCC1,i,-8.5*,i,i,i,92.0*,90.8*
Clc1ccccc1N=C1SCCS1,i,i,i,i,i,·,·
CCNC(=O)C(C)NC(=O)C1=NN(c2ccccc2)C(=O)CC1 (configuration not stated),i,i,i,i,i,·,·
Cc1c(CCOC(=O)CC23CC4CC(CC(C)(C4)C2)C3)sc[n+]1CC(=O)c1ccccc1,i,i,i,i,i,·,·
C=CCn1c(-c2cccc([N+](=O)[O-])c2)n[nH]c1=S,i,i,i,i,i,·,·
COc1ccc(C(=O)C2CCCN(Cc3c(O)cccc3OC)C2)cc1OC (configuration not stated),i,i,i,i,i,·,·
COc1ccccc1CN1CCC(CNS(=O)(=O)c2cc(-c3onc(C)c3C)ccc2OC)CC1,i,-7.98*,i,i,i,90.5*,64.8*
CC1(C)CC(=O)C2=C(C1)OC(N)=C(C#N)C2c1ccccc1[N+](=O)[O-] (configuration not stated),i,-11*,i,i,i,0.0,0.0
Cc1ccc(S(=O)(=O)n2c(CN3CCCC(C)C3)nc3ccccc32)cc1 (configuration not stated),i,-10.5*,i,i,i,60.0*,83.8*
COc1cc2ccccc2cc1C(=O)NCCCN1CCOCC1,i,i,i,i,i,·,·
O=S(=O)(c1ccc(OCC(O)CN2CCCCC2)cc1)N1CCOCC1 (configuration not stated),i,i,i,i,i,·,·
COc1ccc(NC2=NCC(Cc3ccc(Br)cc3)S2)cc1 (configuration not stated),i,-8.85*,i,i,i,94.0*,82.8*
CCOC(=O)c1ccc(NC(=S)N2CCCC(C)C2)cc1 (configuration not stated),i,-8.86*,i,i,i,79.0*,25.8*
COc1ccc(NC(=O)c2sc3nc(C)nc(N4CCN(c5ccccn5)CC4)c3c2C)cc1Cl,i,i,i,i,i,·,·
C/C(=N\OCc1nc2ccccc2c(=O)n1/N=C/c1cc(C)cc([N+](=O)[O-])c1O)c1ccccc1,i,i,i,i,i,·,·
CCOc1cc2sc(N3CCC(C(=O)NCCCN4CCCC4=O)CC3)nc2cc1Br,i,-9.38*,i,i,i,48.5*,83.8*
O=C(O)c1cccc(S(=O)(=O)NCCc2ccccc2)c1,i,i,i,i,i,·,·
SMILES,MrgX1 agonist,RGS4 act,MrgX1 allo act,RGS4 block,MrgX1 antagonist,RGS4 act valid,M3R Ca counter
COC(=O)C(Nc1ccccc1Cl)(c1cc(C)c(O)c(C)c1)C(F)(F)F (configuration not stated),i,-9.6*,i,i,i,93.0*,97.3*
CSCC[C@H](NC(=O)OC(C)(C)C)C(=O)N/N=C/c1ccc2nccnc2c1,i,-12.2*,i,i,i,0.0,0.0
CNC(=S)N/N=C1\C(=O)c2cccc3cccc1c23,i,-7.79*,i,i,i,0.0,0.0
Cc1ccc(N(Cc2cc3ccc(C)cc3[nH]c2=O)C(=O)c2cccs2)cc1,i,i,i,i,i,·,·
CCCCc1cc(=O)oc2cc(OCC(=O)NCc3ccccn3)c(Cl)cc12,i,i,i,i,i,·,·
CCOC(=O)C(=CNc1ccc(NC2=NCC(C)(C)S2)cc1)C(=O)OCC,i,-11.1*,i,i,i,79.0*,83.8*
Cc1cc(-n2cccn2)ccc1CN1CCN(C2CCCC2)C(CCO)C1 (configuration not stated),i,i,i,i,i,·,·
OCCC1CN(Cc2cnc(N3CCCC3)s2)CCN1C1CCCC1 (configuration not stated),i,-7.86*,i,i,i,70.5*,26.8*
CC1=NNC(=O)C1C(c1cccc(O)c1)C(C#N)C#N (configuration not stated),i,i,i,i,i,·,·
Cn1c(Br)nc2c1c(=O)n(Cc1ccccc1)c(=O)n2C,i,i,i,i,i,·,·
CCCCN(C)C(=O)c1cc2c(Cl)nc3ccccc3c2s1,i,-8.72*,i,i,i,59.0*,44.8*
Cc1nccn1CCc1n[nH]c(=S)n1Cc1ccccc1,i,-9.47*,i,i,i,86.0*,68.3*
O=C(OCCN1CCCCC1)C1(c2ccccc2)CCCC1,i,-9.98*,i,i,i,92.5*,92.3*
COC(=O)C1=C(C)N(c2ccc(OC)cc2)C(C)=C(C(=O)OC)C1c1ccc(OC)cc1,i,-8.96*,i,i,i,0.0,0.0
O=C(c1ccc(-c2nc3ccccc3s2)o1)N1CCN(c2ccccc2O)CC1,i,-8.29*,i,i,i,86.0*,52.8*
O=C1CC(N2CCN(C/C=C/c3ccccc3)CC2)C(=O)N1Cc1cccs1 (configuration not stated),i,-7.91*,i,i,i,93.5*,25.8*
Cc1cc(NCc2ccccn2)n2ncc(-c3ccccc3)c2n1,i,-7.76*,i,i,i,89.5*,42.8*

# Assay outcomes as filed in PubChem BioAssay.
